Assay results reported in ChEMBL document CHEMBL3091443, “Synthesis of novel 7-substituted pyrido[2',3':4,5]furo[3,2-d]pyrimidin-4-amines and their N-aryl analogues and evaluation of their inhibitory activity against Ser/Thr kinases” (Bioorg Med Chem Lett, 2013).

How the values were obtained:
[1] = target: Cyclin-dependent kinase 5/CDK5 activator 1 (Homo sapiens, UniProt Q00535); experiment: Inhibition of human recombinant CDK5/p25 using [gamma-33P]ATP as substrate after 30 mins by scintillation counting analysis; type: protein-complex assay
In short: (§1)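 Compounds were screened first at 10 µM final; those giving under 50% inhibition were scored as IC50 >10 µM, and the rest were taken to IC50 determination (µM). Kinase activities were assayed in triplicate, with standard deviation of single data points typically below 10%. Assay procedures are cited to earlier reports.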

[2] = Inhibition of pig brain CK1delta/epsilon using RRKHAAIGpSAYSITA as substrate after 30 mins by scintillation counting analysis; parameters: species or system Sus scrofa; in short: as §1
[3] = target: Glycogen synthase kinase-3 (Sus scrofa, UniProt B2LUN4+I6LNT8); experiment: Inhibition of pig brain GSK3alpha/beta using YRRAAVPPSPSLSRHSSPHQpSEDEEE as substrate after 30 mins by scintillation counting analysis
In short: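 Screened first at 10 μM final; compounds giving under 50% inhibition at that level were recorded as IC50 >10 μM. Kinase activity was assayed in triplicate, and IC50 values are reported in μM.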

[4] = target: Dual specificity tyrosine-phosphorylation-regulated kinase 1A (Rattus norvegicus, UniProt Q63470); experiment: Inhibition of rat recombinant GST-tagged DYRK1A expressed in Escherichia coli using KKISGRLSPIMTEQ as substrate after 30 mins by scintillation counting analysis; in short: as §1
[5] = target: Dual specificity protein kinase CLK1 (Homo sapiens, UniProt P49759); experiment: Inhibition of human recombinant GST-tagged CLK1 expressed in Escherichia coli using GRSRSRSRSRSR as substrate; in short: as §1
Sequence of Dual specificity protein kinase CLK1 (P49759 whole entry): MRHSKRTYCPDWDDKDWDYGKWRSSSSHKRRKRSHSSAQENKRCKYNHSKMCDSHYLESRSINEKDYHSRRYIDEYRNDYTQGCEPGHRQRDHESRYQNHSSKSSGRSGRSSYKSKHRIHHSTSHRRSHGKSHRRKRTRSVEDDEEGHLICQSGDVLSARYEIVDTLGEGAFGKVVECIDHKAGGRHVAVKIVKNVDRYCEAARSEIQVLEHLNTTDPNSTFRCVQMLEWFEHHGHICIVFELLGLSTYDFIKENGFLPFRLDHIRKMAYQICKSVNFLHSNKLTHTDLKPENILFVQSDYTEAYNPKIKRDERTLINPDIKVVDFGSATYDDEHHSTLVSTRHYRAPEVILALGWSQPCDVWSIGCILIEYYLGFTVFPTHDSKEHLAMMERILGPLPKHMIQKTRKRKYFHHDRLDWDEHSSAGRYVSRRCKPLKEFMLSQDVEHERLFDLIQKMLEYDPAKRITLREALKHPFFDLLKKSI

Sequence of Cyclin-dependent kinase 5/CDK5 activator 1 (Q00535 whole entry): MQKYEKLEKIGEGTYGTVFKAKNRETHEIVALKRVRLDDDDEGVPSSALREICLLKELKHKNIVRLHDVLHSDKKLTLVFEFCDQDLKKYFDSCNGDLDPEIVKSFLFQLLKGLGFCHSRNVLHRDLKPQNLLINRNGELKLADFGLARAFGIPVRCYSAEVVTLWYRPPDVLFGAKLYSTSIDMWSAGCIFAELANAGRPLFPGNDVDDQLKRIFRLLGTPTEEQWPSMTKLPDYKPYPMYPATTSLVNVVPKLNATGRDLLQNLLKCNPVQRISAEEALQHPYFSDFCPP
Sequence of Cyclin-dependent kinase 5/CDK5 activator 1 (Q15078 whole entry, further chain): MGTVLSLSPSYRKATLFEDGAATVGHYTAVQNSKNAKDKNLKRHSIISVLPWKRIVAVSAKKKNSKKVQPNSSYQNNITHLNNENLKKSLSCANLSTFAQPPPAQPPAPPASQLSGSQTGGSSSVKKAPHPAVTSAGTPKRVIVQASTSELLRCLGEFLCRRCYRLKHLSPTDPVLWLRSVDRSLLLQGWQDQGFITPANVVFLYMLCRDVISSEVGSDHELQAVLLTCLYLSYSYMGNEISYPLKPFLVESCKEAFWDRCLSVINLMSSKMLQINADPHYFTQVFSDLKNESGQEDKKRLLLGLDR

Row | Compound | IC50 [1] | IC50 [2] | IC50 [3] | IC50 [4] | IC50 [5]
1 | COc1ccc(Nc2ncnc3c2oc2cc(-c4ccc5c(c4)OCO5)cnc23)cc1 | > 10 µM | > 10 µM | > 10 µM | > 10 µM | > 10 µM
2 | COc1ccc(Nc2ncnc3c2oc2cccnc23)cc1OC | > 10 µM | > 10 µM | > 10 µM | > 10 µM | > 10 µM
3 | c1nc(Nc2ccc3c(c2)OCO3)c2oc3cc(-c4ccc5c(c4)OCO5)cnc3c2n1 | > 10 µM | > 10 µM | > 10 µM | > 10 µM | > 10 µM
4 | c1cnc2c(c1)oc1c(Nc3ccc4c(c3)OCO4)ncnc12 | > 10 µM | > 10 µM | > 10 µM | > 10 µM | > 10 µM
5 | Nc1ncnc2c1oc1cc(-c3ccccc3)cnc12 | > 10 µM | > 10 µM | > 10 µM | 3.1 µM | 0.69 µM
6 | COc1cc(Nc2ncnc3c2oc2cccnc23)cc(OC)c1OC | > 10 µM | > 10 µM | > 10 µM | > 10 µM | > 10 µM
7 | Nc1ncnc2c1oc1cc(-c3cccc(Cl)c3)cnc12 | > 10 µM | > 10 µM | > 10 µM | > 10 µM | 1 µM
8 | c1ccc(Nc2ncnc3c2oc2cc(-c4ccc5c(c4)OCO5)cnc23)cc1 | > 10 µM | > 10 µM | > 10 µM | > 10 µM | > 10 µM
9 | c1ccc(Nc2ncnc3c2oc2cccnc23)cc1 | > 10 µM | > 10 µM | > 10 µM | > 10 µM | > 10 µM
10 | Nc1ncnc2c1oc1cc(-c3ccc(Cl)c(Cl)c3)cnc12 | > 10 µM | > 10 µM | > 10 µM | > 10 µM | > 10 µM
11 | Cc1ccc(Nc2ncnc3c2oc2cc(-c4ccc5c(c4)OCO5)cnc23)cc1 | > 10 µM | > 10 µM | > 10 µM | > 10 µM | > 10 µM
12 | Fc1ccc(Nc2ncnc3c2oc2cccnc23)cc1Cl | > 10 µM | > 10 µM | > 10 µM | > 10 µM | > 10 µM
13 | Fc1ccc(Nc2ncnc3c2oc2cc(-c4ccc5c(c4)OCO5)cnc23)cc1Cl | > 10 µM | > 10 µM | > 10 µM | > 10 µM | > 10 µM
14 | Clc1ccc(Nc2ncnc3c2oc2cc(-c4ccc5c(c4)OCO5)cnc23)cc1Cl | > 10 µM | > 10 µM | > 10 µM | > 10 µM | > 10 µM
15 | Nc1ncnc2c1oc1cc(-c3ccc4c(c3)OCO4)cnc12 | > 10 µM | > 10 µM | > 10 µM | 2.3 µM | 0.32 µM
16 | C1=COc2cc(Nc3ncnc4c3oc3cccnc34)ccc2O1 | > 10 µM | > 10 µM | > 10 µM | > 10 µM | > 10 µM
17 | Cc1ccc(-c2cnc3c(c2)oc2c(N)ncnc23)cc1 | > 10 µM | > 10 µM | > 10 µM | 4.4 µM | 0.61 µM
18 | Nc1ncnc2c1oc1cc(-c3ccc(Cl)cc3Cl)cnc12 | > 10 µM | > 10 µM | > 10 µM | 0.6 µM | 0.049 µM
19 | Nc1ncnc2c1oc1cccnc12 | > 10 µM | > 10 µM | > 10 µM | > 10 µM | > 10 µM
20 | Clc1ccc(Nc2ncnc3c2oc2cc(-c4ccc5c(c4)OCO5)cnc23)cc1 | > 10 µM | > 10 µM | > 10 µM | > 10 µM | > 10 µM
21 | COc1cc(Nc2ncnc3c2oc2cccnc23)cc(OC)c1 | > 10 µM | > 10 µM | > 10 µM | > 10 µM | > 10 µM
22 | COc1ccc(Nc2ncnc3c2oc2cc(-c4ccc5c(c4)OCO5)cnc23)cc1OC | > 10 µM | > 10 µM | > 10 µM | > 10 µM | > 10 µM
23 | COc1cc(Nc2ncnc3c2oc2cc(-c4ccc5c(c4)OCO5)cnc23)cc(OC)c1OC | > 10 µM | > 10 µM | > 10 µM | > 10 µM | > 10 µM
24 | COc1ccc(Nc2ncnc3c2oc2cccnc23)cc1 | > 10 µM | > 10 µM | > 10 µM | > 10 µM | > 10 µM
25 | Fc1cc(Br)ccc1Nc1ncnc2c1oc1cccnc12 | > 10 µM | > 10 µM | > 10 µM | > 10 µM | > 10 µM
26 | COc1ccc(-c2cnc3c(c2)oc2c(N)ncnc23)cc1 | > 10 µM | > 10 µM | > 10 µM | > 10 µM | > 10 µM
